Measured values published in ChEMBL document CHEMBL1121993, “A specific inhibitor of IgE-antibody formation: n-pentyl beta-D-fructopyranoside” (1982).

Experiments:
Type in all cases: functional
Rattus norvegicus [1] = organism: Rattus norvegicus; test: Evaluated for effect against passive cutaneous anaphylaxis in rats immunized with DNP-As and B. pertussis; PCA (log2)
Outline: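 Rats were immunized with 1 mg DNP-As and 10^10 B. pertussis on day 0 and boosted with 0.5 mg DNP-As on day 5. Drug was given at 100 (mg/kg)/day ip for 5 days from day 0, and serum was taken on day 8. PCA was read in male Wistar rats after id serum, with iv DNP-As and Evans blue. Titer is the greatest dilution with a spot >5 mm; means ± SE of eight rats.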

Rattus norvegicus [2] = organism: Rattus norvegicus; test: Evaluated for effect against passive hemagglutinination in rats immunized with DNP-As and B. pertussis; PHA(log2)
Outline: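 Rats were immunized day 0 with 1 mg DNP-As plus 10¹⁰ killed B. pertussis, boosted day 5 with 0.5 mg DNP-As alone, and titers read on day 8. Dosing was 100 (mg/kg)/day ip for 5 days from day 0. Serum dilutions were incubated with DNP-As-coupled sheep erythrocytes for 2 h at 37 °C; complete agglutination endpoint as 2^n; means ± SE, eight rats.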

Mus musculus [3] = organism: Mus musculus; test: Evaluated for effect against passive cutaneous anaphylaxis in female BALB/c mice immunized with 10 ug of DNP-As and 2 mg of Al(OH3) after day 21; PCA (log2)
Outline: (§1)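 Female BALB/c mice received 10 μg DNP-As and 2 mg Al(OH)3 on day 0, then 100 (mg/kg)/day po in 2% NaHCO3 for 5 days after immunization. Sera were taken on days 10, 21 and 30 and pooled from five mice. PCA was done in normal male Wistar rats: serum id in duplicate, then 1 mg DNP-As with 5 mg Evans blue iv; titer is the greatest dilution with a reaction >5 mm.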

Mus musculus [4] = organism: Mus musculus; test: Evaluated for effect against passive hemagglutinination in female BALB/c mice immunized with 10 ug of DNP-As and 2 mg of Al(OH3) after day 10; PHA(log2)
Outline: (§2)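 Female BALB/c mice were given 10 μg DNP-As and 2 mg Al(OH)3 on day 0, then 100 (mg/kg)/day po in 2% NaHCO3 for 5 days after immunization. Pooled sera from five mice (days 10, 21, 30) were serially diluted and mixed with sheep red cells coupled to DNP-As via glutaraldehyde, then held 2 h at 37 °C. Titer is the greatest dilution with complete agglutination, expressed as n of 2^n.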

Mus musculus [5] = organism: Mus musculus; test: Evaluated for effect against passive cutaneous anaphylaxis in female BALB/c mice immunized with 10 ug of DNP-As and 2 mg of Al(OH3) after day 10; PCA (log2); outline: as §1
Mus musculus [6] = organism: Mus musculus; test: Evaluated for effect against passive hemagglutinination in female BALB/c mice immunized with 10 ug of DNP-As and 2 mg of Al(OH3) after day 21; PHA(log2); outline: as §2
Mus musculus [7] = organism: Mus musculus; test: Evaluated for effect against passive hemagglutinination in female BALB/c mice immunized with 10 ug of DNP-As and 2 mg of Al(OH3) after day 30; PHA(log2); outline: as §2
Mus musculus [8] = organism: Mus musculus; test: Evaluated for effect against passive cutaneous anaphylaxis in female BALB/c mice immunized with 10 ug of DNP-As and 2 mg of Al(OH3) after day 30; PCA (log2); outline: as §1
Mus musculus [9] = organism: Mus musculus; test: Evaluated for effect against passive hemagglutinination (PHA) in female BALB/c mice immunized with 10 ug of DNP-As and 2 mg of Al(OH3) after day 30; PHA(log2); outline: as §2
Mus musculus [10] = organism: Mus musculus; test: Evaluated for effect against passive hemagglutinination (PHA) in female BALB/c mice immunized with 10 ug of DNP-As and 2 mg of Al(OH3) after day 21; PHA(log2); outline: as §2
Mus musculus [11] = organism: Mus musculus; test: Evaluated for effect against passive cutaneous anaphylaxis (PCA) in female BALB/c mice immunized with 10 ug of DNP-As and 2 mg of Al(OH3) after day 21; PCA (log2); outline: as §1
Rattus norvegicus [12] = organism: Rattus norvegicus; test: Evaluated for effect against passive hemagglutinination in female wistar rats; PHA(log2)
Outline: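 Female Wistar rats were immunized with 1 mg DNP-As plus 10¹⁰ killed B. pertussis on day 0, boosted on day 5 with 0.5 mg DNP-As, and sera taken on day 8. Compound in 2% NaHCO₃ was given at 100 (mg/kg)/day po for 5 days from day 0. Hemagglutination used DNP-As-coupled sheep RBC, 2 h at 37 °C; titer is the highest complete-agglutination dilution (log2); mean ± SE, eight rats.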

Mus musculus [13] = organism: Mus musculus; test: Evaluated for effect against passive cutaneous anaphylaxis (PCA) in female BALB/c mice immunized with 10 ug of DNP-As and 2 mg of Al(OH3) after day 30; PCA (log2); outline: as §1
Rattus norvegicus [14] = organism: Rattus norvegicus; test: Evaluated for effect against passive cutaneous anaphylaxis in female wistar rats; PCA (log2)
Outline: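 Female Wistar rats (190–210 g) were immunized with 1 mg DNP-As plus 10^10 killed B. pertussis on day 0 and boosted with 0.5 mg DNP-As on day 5; serum was taken on day 8. Drug was given at 100 (mg/kg)/day po in 2% NaHCO3 for 5 days from day 0. Serum was then tested by PCA in normal male rats (Evans blue readout, >5 mm cutoff). Values are means ± SE, n=8.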

Mus musculus [15] = organism: Mus musculus; test: Evaluated for effect against passive cutaneous anaphylaxis (PCA) in female BALB/c mice immunized with 10 ug of DNP-As and 2 mg of Al(OH3) after day 10; PCA (log2); outline: as §1
Mus musculus [16] = organism: Mus musculus; test: Evaluated for effect against passive hemagglutinination (PHA) in female BALB/c mice immunized with 10 ug of DNP-As and 2 mg of Al(OH3) after day 10; PHA(log2); outline: as §2

Compound: CCCCO[C@@]1(CO)O[C@H](CO)[C@@H](O)[C@@H]1O
- PCA (Rattus norvegicus [1]): 6.7

Compound: CCO[C@@]1(CO)O[C@H](CO)[C@@H](O)[C@@H]1O
- PCA (Rattus norvegicus [1]): 6.5

Compound: OC[C@@]1(OCc2ccccc2)OC[C@@H](O)[C@H](O)[C@@H]1O
- PHA (Rattus norvegicus [2]): 9
- PCA (Mus musculus [3]): 9
- PCA (Rattus norvegicus [1]): 7
- PHA (Mus musculus [4]): 6
- PCA (Mus musculus [5]): 8.6
- PHA (Mus musculus [6]): 5
- PHA (Mus musculus [7]): 6
- PCA (Mus musculus [8]): 8.4

Compound: CCO[C@]1(CO)OC[C@@H](O)[C@H](O)[C@@H]1O
- PHA (Rattus norvegicus [2]): 7.9
- PHA (Mus musculus [9]): 6
- PHA (Mus musculus [10]): 5
- PCA (Mus musculus [11]): 8.3
- PCA (Rattus norvegicus [1]): 7.1
- PHA (Rattus norvegicus [12]): 8.5
- PCA (Mus musculus [13]): 7.8
- PCA (Rattus norvegicus [14]): 6.7
- PCA (Mus musculus [15]): 7.9
- PHA (Mus musculus [16]): 5

Compound: O=P1(N(CCCl)CCCl)NCCCO1 (centres undefined) [CYCLOPHOSPHAMIDE ANHYDROUS]
- PHA (Rattus norvegicus [2]): 1.3
- PCA (Rattus norvegicus [1]): <2

Compound: CCO[C@]1(CO)O[C@H](CO)[C@@H](O)[C@@H]1O
- PCA (Rattus norvegicus [1]): 6.1

Compound: CCCO[C@@]1(CO)O[C@H](CO)[C@@H](O)[C@@H]1O
- PCA (Rattus norvegicus [1]): 7.3
